Only some compounds are listed: those with a hit (about 2.6% of all), similar ones and a draw of the others.
T cell modulator = modulates CD8 T cell binding to vesicles. 2C CD8+ T cell-vesicle binding, flow cytometry; active compounds read low. response (vesicle binding), % at 7 µM. 0.068% of 330,000 active. AID 2052;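 active = response, share of CD8 T cells binding vesicles, and their 90th percentile fluorescence all below set limits, cut at about 80% in these data, passing the limit was not always enough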;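 note: values below 100% mean blocked vesicle binding to the CD8+ T cells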
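incubation = binding step 1.5 h, 37 °C, antibody labelling 20 min, ice | test system = 2C mouse CD8+ T cells | read-out basis = percent CD8+ FL2 mean versus row control | controls = Peptide-free naked vesicles (low) and QL9 vesicles with 0.7% DMSO vehicle (high) | detection = flow cytometry of vesicle-bound cells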
Granule exo inh = lytic granule exocytosis inhibition. TALL-104 LAMP-1 surface exposure, flow cytometry; cells stimulated with thapsigargin and PMA. inhibition, % at 10 µM. 0.66% of 360,000 active;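 active = inhibition above about 55%, limit read from the data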
MC4R ag barr = activates human MC4R beta-arrestin recruitment; P32245; U2OS MC4R beta-arrestin complementation, luminescence; percent of melanotan II response, DMSO zero; activation, % at 8.9 µM; 0.98% of 360,000 active;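 active = activation above a per-plate cutoff, the mean activation of sample wells on that plate plus 3 SD, cut at about 8% in these data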
Target sequence (P32245 whole entry, looked up): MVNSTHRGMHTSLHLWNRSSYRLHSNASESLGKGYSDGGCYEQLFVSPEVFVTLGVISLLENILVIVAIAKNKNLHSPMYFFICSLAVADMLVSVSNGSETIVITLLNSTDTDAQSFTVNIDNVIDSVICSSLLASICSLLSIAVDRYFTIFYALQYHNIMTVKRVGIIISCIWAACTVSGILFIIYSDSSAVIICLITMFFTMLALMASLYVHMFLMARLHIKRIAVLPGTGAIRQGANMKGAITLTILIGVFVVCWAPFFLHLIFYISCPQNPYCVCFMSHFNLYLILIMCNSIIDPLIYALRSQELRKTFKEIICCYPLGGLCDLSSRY
EP2 modulator = EP2 receptor (human) modulation; P43116; EP2-expressing cells, cAMP HTRF FRET, PGE2 co-stimulation; induction, % at 25 µM; 0.83% of 260,000 active; AID 940;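 active = compounds whose cAMP rise, as percent of the full-agonist control response, exceeds 60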;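 note: rat C6 glioma line stably carrying human EP2 under a CMV promoter; the protocol text gives 20 µM as final concentration; 100% = response of wells given 1 µM PGE2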
Target sequence (P43116 whole entry, looked up): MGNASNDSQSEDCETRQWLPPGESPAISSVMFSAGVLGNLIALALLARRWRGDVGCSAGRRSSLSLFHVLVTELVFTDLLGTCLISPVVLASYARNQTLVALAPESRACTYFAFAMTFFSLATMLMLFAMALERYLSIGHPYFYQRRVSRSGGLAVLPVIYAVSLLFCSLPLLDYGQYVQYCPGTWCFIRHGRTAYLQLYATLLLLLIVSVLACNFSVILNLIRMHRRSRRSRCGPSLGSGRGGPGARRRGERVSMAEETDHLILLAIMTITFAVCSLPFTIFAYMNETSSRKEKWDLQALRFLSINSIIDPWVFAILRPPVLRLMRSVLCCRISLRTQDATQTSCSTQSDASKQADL
PGE2 EP2 inh = blocks the human prostaglandin E2 receptor EP2; inhibition, % at 25 µM; C6 glioma cells expressing human EP2, cAMP TR-FRET; cells stimulated with saturating PGE2; AID 1422; 0.52% of 260,000 active; P43116;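 active = percent inhibition above 40 after rounding to a whole number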;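 note: rat C6 glioma host cells with rolipram phosphodiesterase inhibitor present; the protocol text gives 20 µM as final concentration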
MC4R antag cAMP = blocks human MC4R cAMP signaling. P32245. MC4R-expressing cells, MTII-stimulated cAMP, LANCE TR-FRET. inhibition, % at 6.5 µM. 0.48% of 360,000 active. AID 540295;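 active = inhibition above its plate's cutoff, the mean of tested wells on that plate plus 3 SD, cut at about 29% in these data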;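 note: 0% = Melanotan II alone and 100% = Melanotan II plus saturating MCL0020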
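Test system: U2OS cells stably expressing human melanocortin 4 receptor (MC4R); also added: Melanotan II challenge; compound: 6.5 µM single dose; timing: 30-min compound preincubation, 1-h Melanotan II challenge, 1-h detection, room temperature; signal: Eu-cAMP/anti-cAMP TR-FRET, emission 671 nm; repeats: one well per compound, no replicates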
* = called active by the depositor; i = inactive; x = no result given.

SMILES	T cell modulator	Granule exo inh	MC4R ag barr	EP2 modulator	PGE2 EP2 inh	MC4R antag cAMP
COCc1nn2c(N)c(-c3ccccc3)cnc2c1-c1ccccc1	285.4	-2.5	0.2	x	x	-13.4
Cc1cc(C)nc(N2CCCC(C(=O)Nc3cccc(Cl)c3)C2)n1 (configuration not stated)	440.1	5.5	8.4*	x	x	19.8
CCN1C(C(=O)Nc2cc(C)on2)=C(O)c2ccccc2S1(=O)=O	250.2	-1.0	-0.9	x	x	3.5
Cc1ccc(C2(C(=O)N[C@H](Cn3nc(C4CC4)ccc3=O)C(C)C)CC2)cc1	x	x	x	22.7	x	x
COCCNc1nc(Oc2cccc(NC(C)=O)c2)c2sccc2n1	x	-7.6	1.2	x	x	8.2
N#CC[N+]1(Cc2ccccn2)CCCC1	x	x	x	8.2	41.7*	x
Clc1ccc2[nH]c3c(N4CCC5(CC4)OCCO5)ncnc3c2c1	287.6	x	x	-60.5	45.7*	x
COC(=O)c1ccc(/C=C2\SC(=S)N(CCCC(=O)NCCCN3CCOCC3)C2=O)cc1	155.8	78.0*	1.9	x	x	19.5
Nc1ncnc2nc(-c3ccc(C[P+](c4ccccc4)(c4ccccc4)c4ccccc4)cc3)[nH]c12	x	x	x	25.3	40.5*	x
CCOc1ccc(NC(=O)CSc2nc(C)cc(C)c2C#N)cc1	x	x	x	-20.6	6.7	x
CCOC(=O)c1c(NC(=O)C2C3C=CC(C3)C2C(=O)O)sc2c1CC(C)CC2 (configuration not stated)	375.2	-1.9	1.1	12.9	12.9	15.4
CCOc1ccc(CNC(=O)C2CCN(c3nnc(C)c4c(C)n(-c5ccc(C)cc5)nc34)CC2)cc1	630.9	43.1	8.2	x	x	-2.9
CCN(CC)c1ccc(/C=N/NC(=O)c2ccc3nc[nH]c3c2)c(O)c1	251.4	66.9*	3.0	-42.5	10.2	-1.8
COc1cccc2cc(C(C)=O)oc12	344.4	-2.4	-1.8	4.5	5.9	9.2
Cc1ccc(-c2ccc(=O)n(CC(=O)N3CCN(c4cc(Cl)ccc4C)CC3)n2)cc1	305.1	1.3	8.5*	11.1	7.2	10.8
Cc1cc2c(c(SCC(=O)NCc3ccc(Cl)cc3)n1)C(=O)OC2	i	-0.3	-0.4	-20.3	12.7	11.4
CC1=CC(C)(C)N2C(=O)C3(NCCc4c3[nH]c3ccccc43)c3cc(C)cc1c32 (configuration not stated)	84.0	3.5	1.7	-15.6	4.3	10.5
CCCC(C)C(=O)Nc1nnc(C(F)(F)F)s1 (configuration not stated)	x	x	x	-51.0	10.6	x
COc1ccc(NC2=NC(=S)N(c3cccc(C)c3)C23CCCCC3)cc1	540.2	0.0	-0.8	4.5	x	5.4
CN(C)CCCN1c2ccccc2Sc2cnccc21	x	x	x	-15.5	44.9*	x
COc1cc(C(=O)OCCN2CCOCC2)ccc1O	201.4	-0.4	-2.2	21.7	11.1	0.4
Cc1cc(C(C)(C)C)cc(C)c1S(=O)(=O)N1CC(=O)Nc2ccccc21	229.5	-0.7	8.7*	11.7	8.2	7.3
CCOc1ccc(-c2nnc3ccc(SCC(=O)N4CCCCC4)nn23)cc1	287.3	20.9	-1.7	x	14.1	0.4
COC(=O)c1cc(-c2ccc(C(c3c(C)[nH][nH]c3=O)c3c(C)[nH][nH]c3=O)o2)ccc1Cl	x	x	x	-71.8	40.0*	x
Cc1nc(SCC(=O)NCc2ccco2)c2c3c(sc2n1)CCCC3	194.9	1.3	-1.2	0.9	17.3	-7.9
SMILES	T cell modulator	Granule exo inh	MC4R ag barr	EP2 modulator	PGE2 EP2 inh	MC4R antag cAMP
O=C(CCc1nc2ccccc2c(=O)[nH]1)Nc1nnc(SCc2ccccc2)s1	498.3	-3.7	-1.8	x	x	-2.6
COc1ccccc1Nc1nc(N)nc(CCl)n1	361.1	7.2	5.2	-44.8	3.6	15.1
CCSc1ccc([C@@H]2[C@@H]3C(=O)N(C)C(=O)[C@@H]3[C@]3(C(=O)OC)CCCCN23)cc1OC	0.0*	-10.3	-0.2	x	x	-4.1
Cc1c(N=C2N=C(NC(=O)NC(C)(C)C)c3ccccc32)c(=O)n(-c2ccccc2)n1C	31.6*	-1.7	-3.5	-11.9	4.7	-13.9
CN(C)C(=O)CSc1nc(-c2ccccc2)c(-c2ccccc2)o1	180.5	-4.0	-3.0	62.9*	7.8	3.1
CNc1cc(CS(=O)c2ccccc2)nc(-c2ccccc2)n1 (configuration not stated)	320.5	-1.3	-1.8	-8.0	14.6	-3.0
CC(C)N(C(=O)CSc1nnc(Cc2ccc3c(c2)OCO3)n1C)C(C)C	673.7	-2.6	-2.3	20.1	9.5	-0.9
CCOc1cc(/C=C2\CCC/C(=C\c3cc(Cl)c(O)c(OCC)c3)C2=O)cc(Cl)c1O	237.4	81.8*	4.7	-1.1	19.3	-9.8
C=CCOc1ccccc1CNc1ccc2c(c1)OCCO2	227.7	6.2	-1.2	4.1	19.6	3.2
CN1CCN(C2=C(Cl)C(=O)C(c3cnc(N4CCCCC4)s3)=C(Cl)C2=O)CC1	260.5	16.8	1.9	-56.6	103.6*	-2.2
COC(=O)c1nc(NC(=O)c2ccc(Br)cc2)n[nH]1	208.3	2.0	-1.5	11.9	11.4	7.5
Cc1[nH][nH]c(=O)c1C(c1ccc(-c2ccc(Cl)c(Cl)c2)o1)c1c(C)[nH][nH]c1=O	199.8	19.3	-1.4	-6.3	3.5	-0.9
CCCNc1c(NS(=O)(=O)c2ccc(C)c(C)c2)c(=O)oc2ccccc12	696.2	16.0	-1.0	x	x	1.3
COc1cc(NC(=O)c2cc3ccccc3o2)c(OC)cc1Br	472.5	-3.1	19.8*	17.5	10.1	2.5
O=C(CCCSc1nc2ccccc2[nH]1)NCc1ccccc1Cl	212.9	-1.2	-1.9	-1.2	5.2	5.0
Clc1cccc(Cl)c1CSc1nnc(-c2ccncc2)s1	96.9	9.2	30.8*	-7.6	8.8	6.6
Cc1cccc(Nc2nc(N)nc(CCl)n2)c1	404.7	69.7*	5.0	-23.6	8.8	13.1
O=C(Oc1ccccc1/C=C\C(=O)c1cc2ccccc2o1)c1ccccc1	226.0	61.1*	-1.5	30.7	7.1	3.4
O=C1C(CO)C(CO)C(CO)C1CO (configuration not stated)	x	69.1*	-0.8	x	x	-0.3
Cc1nc2ccccc2n2c(O)c(CC(=O)O)cc12	295.3	0.2	8.3*	-11.5	19.5	-29.6
COc1ccc2nc(C)cc(N/N=C/c3ccc(F)cc3)c2c1	271.4	19.7	9.2*	x	x	8.6
O=C(C[C@H]1C/C=C\C[C@H](Cc2ccc(F)cc2)C(=O)O[C@@H](c2ccccc2)CNC1=O)N[C@H](CO)Cc1ccccc1	328.9	-1.2	-1.5	x	x	4.6
CCOc1ccc(/C=C/C(=O)Nc2ccc(OC)cc2[N+](=O)[O-])cc1	161.3	5.3	34.3*	-22.7	13.8	-8.8
Cc1cccc(N2CCN(C(=O)Cn3sc4nc(C)cc(C)c4c3=O)CC2C)c1 (configuration not stated)	250.5	6.6	0.5	-9.9	121.3*	2.6
COC(=O)c1sc2nc3c(cc2c1N)C(=O)CC(C)(C)C3	509.0	5.4	-3.2	1.9	10.2	15.3
CC(=O)Nc1ccc(NC(=O)CN(c2ccc(C34CC5CC(CC(C5)C3)C4)cc2)S(C)(=O)=O)cc1	248.1	5.8	11.4*	-2.5	4.8	9.5

Screens (PubChem)
